# Experimental data published in ChEMBL document CHEMBL1126755, “Anticonvulsant activities of some arylsemicarbazones displaying potent oral activity in the maximal electroshock screen in rats accompanied by high protection indices” (J Med Chem, 1993).
# Experiments:
# [1] = Protective index is the ratio of TD50 in neurotoxicity screen test and ED50 in MES screen test
# Mus musculus [2] = assay: Effective dose for protection against seizures induced in the subcutaneous pentylenetetrazole screen test in mice; assay type: functional; settings: sc
# Summary of the method: (§1)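 Mice received compound intraperitoneally, with quantitative evaluation in the MES, scPTZ and neurotoxicity screens at the tabulated time. ED50 or TD50 (mg/kg) reported with 95% CI, slope and SE. Testing done by NINDS under its reported procedures.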
# Mus musculus [3] = assay: Ability to prevent seizures induced by subcutaneous injection of picrotoxin, after 1 hr in mice; assay type: functional; settings: sc
# Summary of the method: (§2)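 Mice received various intraperitoneal doses of compound, then subcutaneous picrotoxin at 2.5 mg/kg. Protection from seizures was scored. ED50 values use eight mice per dose and are given with 95% CI, slope and SE.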
# [4] = Toxic dose determined as neurotoxicity, 1 h after oral dosing in rat; assay type: toxicity, organism-based; settings: in vivo
# Summary of the method: (§3)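 Oral dosing in rats, with MES protection or neurotoxicity assessed at the stated time. ED50 or TD50 (mg/kg) given with 95% CI, slope and SE. Testing done by NINDS under its reported procedures.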
# Mus musculus [5] = assay: Effective dose for protection against seizures induced in the maximal electroshock anticonvulsant screen test after intraperitoneal injection in mice; assay type: functional; settings: ip
# Summary of the method: as §1
# [6] = Toxic dose determined as neurotoxicity, 0.25 hr after intraperitoneal injection in mice.; assay type: toxicity, organism-based; settings: mouse, in vivo, ip
# Summary of the method: as §1
# Mus musculus [7] = assay: Ability to prevent seizures induced by subcutaneous injection of bicuculline, after 1 hr in mice; assay type: functional; settings: sc
# Summary of the method: (§4)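 Mice dosed intraperitoneally at various doses, then bicuculline 2.7 mg/kg given subcutaneously and protection noted. ED50 with 95% CI, slope and SE obtained using eight animals per dose; otherwise two, seven or eight mice per dose. Screening run by NINDS per its reported procedures.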
# [8] = Protective index is the ratio of TD50 and ED50 in subcutaneous pentylenetetrazole screen test; assay type: functional
# Summary of the method: (§5)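 Protection index is TD50/ED50, taken from intraperitoneal mouse data for the MES and scPTZ screens respectively, or from oral rat MES data.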
# Rattus norvegicus [9] = assay: Effective dose for protection against seizures induced in the maximal electroshock anticonvulsant screen test 1 hr after oral dosing in rat; assay type: functional
# Summary of the method: as §3
# [10] = Protective index is the ratio of TD50 and ED50 in maximal electroshock anticonvulsant screen test; assay type: functional
# Summary of the method: as §5
# Mus musculus [11] = assay: Ability to prevent seizures induced by subcutaneous injection of bicuculline, after 0.25 hr in mice; assay type: functional; settings: sc
# Summary of the method: as §4
# [12] = Neurotoxicity was determined, 1 hr after oral dosing in rat.; assay type: toxicity, organism-based; settings: in vivo
# Summary of the method: as §3
# Mus musculus [13] = assay: Ability to prevent seizures induced by subcutaneous injection of picrotoxin, after 0.25 hr in mice; assay type: functional; settings: sc
# Summary of the method: as §2
# Rattus norvegicus [14] = assay: Neurotoxicity was determined, of 0.25, 0.5, 1, 2 and 4 h, after 300 mg/kg oral dosing in rat.; assay type: toxicity, organism-based; parameters: dose 300 mg/kg, route oral; settings: in vivo
# Summary of the method: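 Rats given 300 mg/kg orally and checked for neurotoxicity 0.25, 0.5, 1, 2 and 4 h later, using two animals per time point. Testing done by NINDS.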
# [15] = Neurotoxicity was determined, 1 hr after oral dosing in rat; assay type: toxicity, organism-based; settings: in vivo
# Summary of the method: as §3
# [16] = Neurotoxicity was determined, 0.25 hr after intraperitoneal injection in mice.; assay type: toxicity, organism-based; settings: mouse, in vivo, ip
# Summary of the method: as §1
# Mus musculus [17] = assay: Ability to prevent seizures induced by subcutaneous injection of bicuculline, after 4 hr in mice; assay type: functional; settings: sc
# Summary of the method: as §4
# [18] = Toxic dose determined neurotoxicity, 1 hr after oral dosing in rat; assay type: toxicity, organism-based; settings: in vivo
# Summary of the method: (§6)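 Rats were dosed orally, with the NINDS programme running the tests by its reported procedures. MES protection (ED50) and neurotoxicity (TD50) were measured at timed intervals after dosing. Each value is given as a dose-response ED50 or TD50 in mg/kg with 95% CI, slope and SE.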
# Rattus norvegicus [19] = assay: Ability to protect against seizures induced in the maximal electro shock (MES) screen test 1 hr after oral dosing in rat; assay type: functional
# Summary of the method: as §6
# [20] = Toxic dose determined as neurotoxicity, 0.25 hr after intraperitoneal injection in mice; assay type: toxicity, organism-based; settings: mouse, in vivo, ip
# Summary of the method: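 Mice received the compound by intraperitoneal injection, with the NINDS programme running the test by its reported procedures. Neurotoxicity was assessed at set times after dosing. TD50 is given in mg/kg with 95% CI, slope and SE.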
# Rattus norvegicus [21] = assay: Ability to protect against seizures induced in the maximal electro shock (MES) screen,test1 hr after oral dosing in rat.; assay type: functional
# Summary of the method: as §3
SMILES,Ratio [1],ED50 (Mus musculus [2]),ED50 (Mus musculus [5]),Ratio [8],ED50 (Rattus norvegicus [9]),Ratio [10],ED50 (Mus musculus [11]),TD50 at 1 h [12],ED50 (Mus musculus [13]),TD50 at 0.25 h [16],also measured
NC(=O)N/N=C/c1cccc(Cl)c1,> 20.5,177 mg/kg,90.4 mg/kg,>2.82,24.4 mg/kg,> 5.53,–,–,–,–,ED50 (Mus musculus [3]): 200 mg/kg; TD50 at 1 h [4]: > 500 mg/kg; TD50 at 0.25 h [6]: > 500 mg/kg; ED50 (Mus musculus [7]): > 500 mg/kg
CCCCC/C(=N\NC(N)=O)c1ccccc1,> 15.3,–,–,–,32.6 mg/kg,–,363 mg/kg,> 500 mg/kg,230 mg/kg,–,–
CC/C(=N\NC(N)=O)c1ccccc1,12.3,–,–,–,32.8 mg/kg,–,> 100 mg/kg,404 mg/kg,128 mg/kg,–,–
COc1ccc(/C=N/NC(N)=O)cc1,–,–,–,–,–,–,–,–,–,–,TD50 (Rattus norvegicus [14]): No activity
NC(=O)N/N=C/c1ccc(Cl)cc1Cl,> 11.6,–,–,–,43.1 mg/kg,–,–,> 500 mg/kg,–,–,–
NC(=O)N/N=C/c1ccccc1Cl,> 12.9,–,–,–,38.8 mg/kg,–,–,> 500 mg/kg,–,–,–
NC(=O)N/N=C/c1ccc(Cl)cc1,> 26.9,135 mg/kg,74.8 mg/kg,1.87,18.6 mg/kg,3.37,> 300 mg/kg,–,146 mg/kg,252 mg/kg,TD50 at 1 h [15]: > 500 mg/kg
NC(=O)N/N=C/c1c(Cl)cccc1Cl,2.18,–,–,–,59 mg/kg,–,–,129 mg/kg,–,–,–
NC(=O)N/N=C/c1ccc(Cl)c(Cl)c1,> 24.8,> 500 mg/kg,146 mg/kg,–,20.2 mg/kg,> 3.43,–,> 500 mg/kg,–,> 500 mg/kg,ED50 (Mus musculus [17]): > 500 mg/kg
CC(C)/C(=N\NC(N)=O)c1ccccc1,5.66,–,–,–,43.3 mg/kg,–,–,245 mg/kg,–,–,–
NC(=O)NN=C(c1ccccc1)c1ccccc1 [DIPHENYLSEMICARBAZONE],10.3,76.2 mg/kg,47 mg/kg,1.18,22.9 mg/kg,1.91,> 100 mg/kg,235 mg/kg,–,89.7 mg/kg,–
C/C(=N/N=C(\N)S)c1ccc(Cl)cc1 [P-CHLOROPHENYL(METHYL)THIOSEMICARBAZONE],7.67,69.6 mg/kg,60.4 mg/kg,0.34,–,0.39,–,–,–,–,TD50 at 1 h [18]: 119 mg/kg; ED50 (Rattus norvegicus [19]): 15.5 mg/kg; TD50 at 0.25 h [20]: 23.8 mg/kg
CCCC/C(=N\NC(N)=O)c1ccccc1 [PHENYL(BUTYL)SEMICARBAZONE],> 8.41,108 mg/kg,58.3 mg/kg,0.97,59.5 mg/kg,1.81,–,> 500 mg/kg,–,106 mg/kg,–
CC(=NNC(N)=O)c1ccccc1 [PHENYL(METHYL)SEMICARBAZONE],13.2,78.5 mg/kg,35.1 mg/kg,1.05,20.2 mg/kg,2.34,> 100 mg/kg,268 mg/kg,60.8 mg/kg,82.3 mg/kg,–
C/C(=N\N=C(/N)S)c1ccccc1 [PHENYL(METHYL)THIOSEMICARBAZONE],4.33,–,–,–,16.9 mg/kg,–,–,73 mg/kg,–,–,–
NC(=O)N/N=C/C=C/c1ccccc1 [PHENYLETHENYLSEMICARBAZONE],> 43.5,84.7 mg/kg,48.9 mg/kg,1.16,11.5 mg/kg,2.01,> 120 mg/kg,> 500 mg/kg,–,98.2 mg/kg,–
NC(=O)N/N=C/CCc1ccccc1 [PHENYLETHYLSEMICARBAZONE],9.16,78.6 mg/kg,47 mg/kg,0.92,36.4 mg/kg,1.54,> 120 mg/kg,334 mg/kg,–,72.3 mg/kg,–
NC(=O)N/N=C/Cc1ccccc1 [PHENYLMETHYLSEMICARBAZONE],> 11.7,128 mg/kg,45.5 mg/kg,0.94,42.8 mg/kg,2.63,59.6 mg/kg,> 500 mg/kg,> 150 mg/kg,120 mg/kg,–
NC(=O)N/N=C\c1ccccc1 [PHENYLSEMICARBAZONE],11.3,127 mg/kg,69.7 mg/kg,1.6,–,2.93,116 mg/kg,–,104 mg/kg,–,ED50 (Rattus norvegicus [21]): 22.5 mg/kg; TD50 at 1 h [15]: 254 mg/kg; TD50 at 0.25 h [20]: 204 mg/kg
NC(=S)N/N=C/c1ccccc1 [PHENYLTHIOSEMICARBAZONE],> 15.6,–,–,–,12.8 mg/kg,–,–,> 200 mg/kg,–,–,–
